# Measurements from ChEMBL document CHEMBL5058577, “EUbOPEN Chemogenomics Library 2 (Multiplex)” (2022).
# System: Fibroblast
# Experiment: Multiplex assay against human fibroblast
# Assay type: toxicity, cell-based
# Summary of the method: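 Per cents of healthy-nucleus cells form the tubulin, mitochondrial-mass and membrane-permeability phenotype values. Live cells were stained at seeding with Hoechst33342, BioTracker Green Microtubule Cytoskeleton Dye, MitoTracker Red and Annexin V Alexa Fluor 680. After compound addition they were imaged on a CQ1 microscope at 37°C and 5% CO2, and CellPathfinder machine-learning gating split them into Hoechst high-intensity objects or normal cells, normal cells into healthy, pyknosed or fragmented nuclei, and pyknosed cells into mitotic or apoptotic.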
# [1] = 12 h, 1 µM, compound concentration 1 uM, replicate 1
# [2] = 12 h, 1 µM, compound concentration 1 uM, replicate 2
# [3] = 12 h, 10 µM, compound concentration 10 uM, replicate 1
# [4] = 12 h, 10 µM, compound concentration 10 uM, replicate 2
# [5] = 24 h, 1 µM, compound concentration 1 uM, replicate 1
# [6] = 24 h, 1 µM, compound concentration 1 uM, replicate 2
# [7] = 24 h, 10 µM, compound concentration 10 uM, replicate 1
# [8] = 24 h, 10 µM, compound concentration 10 uM, replicate 2
# [9] = 48 h, 1 µM, compound concentration 1 uM, replicate 1
# [10] = 48 h, 1 µM, compound concentration 1 uM, replicate 2
# [11] = 48 h, 10 µM, compound concentration 10 uM, replicate 1
# [12] = 48 h, 10 µM, compound concentration 10 uM, replicate 2
smiles,measurement,setting,value
CCOc1c2c(c(OCC)c3ncccc13)CN(c1ccc(CS(=O)(=O)NC(=O)Cc3ccccc3OC)cc1C)C2=O,Population Apoptotic (%),[1],44%
same,Population Fragmented Nuclei (%),[1],15%
same,Population Healthy Nuclei (%),[1],68%
same,Population Hoechst High Intensity Objects (%),[1],0%
same,Population Membrane Permeable-Phenotype (%),[1],1%
same,Population Mitochondria Different-Phenotype (%),[1],3%
same,Population Mitotic Cells (%),[1],55%
same,Population Normal (%),[1],99%
same,Population Pyknosed Nuclei (%),[1],15%
same,Population Tubulin-Different-Phenotype (%),[1],23%
same,Total Cell Count,[1],120
same,Population Apoptotic (%),[2],38%
same,Population Fragmented Nuclei (%),[2],37%
same,Population Healthy Nuclei (%),[2],42%
same,Population Hoechst High Intensity Objects (%),[2],4%
same,Population Membrane Permeable-Phenotype (%),[2],8%
same,Population Mitochondria Different-Phenotype (%),[2],2%
same,Population Mitotic Cells (%),[2],61%
same,Population Normal (%),[2],95%
same,Population Pyknosed Nuclei (%),[2],19%
same,Population Tubulin-Different-Phenotype (%),[2],62%
same,Total Cell Count,[2],111
same,Population Apoptotic (%),[3],35%
same,Population Fragmented Nuclei (%),[3],15%
same,Population Healthy Nuclei (%),[3],63%
same,Population Hoechst High Intensity Objects (%),[3],1%
same,Population Membrane Permeable-Phenotype (%),[3],1%
same,Population Mitochondria Different-Phenotype (%),[3],6%
same,Population Mitotic Cells (%),[3],64%
same,Population Normal (%),[3],98%
same,Population Pyknosed Nuclei (%),[3],21%
same,Population Tubulin-Different-Phenotype (%),[3],27%
same,Total Cell Count,[3],161
same,Population Apoptotic (%),[4],21%
same,Population Fragmented Nuclei (%),[4],19%
same,Population Healthy Nuclei (%),[4],50%
same,Population Hoechst High Intensity Objects (%),[4],3%
same,Population Membrane Permeable-Phenotype (%),[4],7%
same,Population Mitochondria Different-Phenotype (%),[4],8%
same,Population Mitotic Cells (%),[4],78%
same,Population Normal (%),[4],96%
same,Population Pyknosed Nuclei (%),[4],29%
same,Population Tubulin-Different-Phenotype (%),[4],54%
same,Total Cell Count,[4],146
same,Population Apoptotic (%),[5],56%
same,Population Fragmented Nuclei (%),[5],13%
same,Population Healthy Nuclei (%),[5],67%
same,Population Hoechst High Intensity Objects (%),[5],3%
same,Population Membrane Permeable-Phenotype (%),[5],2%
same,Population Mitochondria Different-Phenotype (%),[5],3%
same,Population Mitotic Cells (%),[5],43%
same,Population Normal (%),[5],96%
same,Population Pyknosed Nuclei (%),[5],18%
same,Population Tubulin-Different-Phenotype (%),[5],23%
same,Total Cell Count,[5],127
same,Population Apoptotic (%),[6],46%
same,Population Fragmented Nuclei (%),[6],37%
same,Population Healthy Nuclei (%),[6],32%
same,Population Hoechst High Intensity Objects (%),[6],2%
same,Population Membrane Permeable-Phenotype (%),[6],18%
same,Population Mitotic Cells (%),[6],53%
same,Population Normal (%),[6],97%
same,Population Pyknosed Nuclei (%),[6],29%
same,Population Tubulin-Different-Phenotype (%),[6],69%
same,Total Cell Count,[6],104
same,Population Apoptotic (%),[7],42%
same,Population Fragmented Nuclei (%),[7],17%
same,Population Healthy Nuclei (%),[7],66%
same,Population Hoechst High Intensity Objects (%),[7],3%
same,Population Membrane Permeable-Phenotype (%),[7],1%
same,Population Mitochondria Different-Phenotype (%),[7],2%
same,Population Mitotic Cells (%),[7],57%
same,Population Normal (%),[7],96%
same,Population Pyknosed Nuclei (%),[7],15%
same,Population Tubulin-Different-Phenotype (%),[7],19%
same,Total Cell Count,[7],171
same,Population Fragmented Nuclei (%),[8],25%
same,Population Healthy Nuclei (%),[8],49%
same,Population Hoechst High Intensity Objects (%),[8],4%
same,Population Membrane Permeable-Phenotype (%),[8],5%
same,Population Normal (%),[8],95%
same,Population Pyknosed Nuclei (%),[8],25%
same,Population Tubulin-Different-Phenotype (%),[8],50%
same,Total Cell Count,[8],142
same,Population Apoptotic (%),[9],57%
same,Population Fragmented Nuclei (%),[9],18%
same,Population Healthy Nuclei (%),[9],66%
same,Population Hoechst High Intensity Objects (%),[9],3%
same,Population Membrane Permeable-Phenotype (%),[9],1%
same,Population Mitochondria Different-Phenotype (%),[9],3%
same,Population Mitotic Cells (%),[9],42%
same,Population Normal (%),[9],96%
same,Population Pyknosed Nuclei (%),[9],15%
same,Population Tubulin-Different-Phenotype (%),[9],26%
same,Total Cell Count,[9],128
same,Population Apoptotic (%),[10],66%
same,Population Fragmented Nuclei (%),[10],47%
same,Population Healthy Nuclei (%),[10],40%
same,Population Hoechst High Intensity Objects (%),[10],5%
same,Population Membrane Permeable-Phenotype (%),[10],5%
same,Population Mitochondria Different-Phenotype (%),[10],7%
same,Population Mitotic Cells (%),[10],33%
same,Population Normal (%),[10],94%
same,Population Pyknosed Nuclei (%),[10],12%
same,Population Tubulin-Different-Phenotype (%),[10],72%
same,Total Cell Count,[10],105
same,Population Apoptotic (%),[11],71%
same,Population Fragmented Nuclei (%),[11],16%
same,Population Healthy Nuclei (%),[11],63%
same,Population Hoechst High Intensity Objects (%),[11],7%
same,Population Membrane Permeable-Phenotype (%),[11],1%
same,Population Mitochondria Different-Phenotype (%),[11],2%
same,Population Mitotic Cells (%),[11],28%
same,Population Normal (%),[11],92%
same,Population Pyknosed Nuclei (%),[11],20%
same,Population Tubulin-Different-Phenotype (%),[11],20%
same,Total Cell Count,[11],171
same,Population Apoptotic (%),[12],29%
same,Population Fragmented Nuclei (%),[12],34%
same,Population Healthy Nuclei (%),[12],45%
same,Population Hoechst High Intensity Objects (%),[12],9%
same,Population Membrane Permeable-Phenotype (%),[12],7%
same,Population Mitochondria Different-Phenotype (%),[12],5%
same,Population Mitotic Cells (%),[12],70%
same,Population Normal (%),[12],90%
same,Population Tubulin-Different-Phenotype (%),[12],51%
same,Total Cell Count,[12],131
